Source: ChEMBL document CHEMBL4351017, “Selenocoumarins as new multitarget antiproliferative agents: Synthesis, biological evaluation and in silico calculations” (Eur J Med Chem, 2019)
The source made the active and inactive calls. No cut-off for these calls is given here.

How the values were obtained:
[1] = tested on: hTERT-BJ; assay: (§1) Cytotoxicity against human hTERT-BJ cells assessed as growth inhibition measured after 48 hrs by sulforhodamine B assay; type: cell-based; settings: htert-bj, 48 h
In short: (§2)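 NCI protocol with minor modifications. Human tumour lines or fibroblasts in RPMI 1640 with 1 mM glutamine, 5% FBS and antibiotics, 37 °C, 5% CO2, low passage. DMSO stocks at 40 mM. Cells exposed for 48 h to serial decimal dilutions, 0.001–100 µM. GI50 in µM from at least two independent experiments, with SD.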

[2] = tested on: HeLa; assay: Antiproliferative activity against human HeLa cells assessed as growth inhibition measured after 48 hrs by sulforhodamine B assay; type: functional
In short: (§3)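 NCI protocol with minor modifications. DMSO stocks at 40 mM. Cells exposed for 48 h to serial decimal dilutions, 0.001–100 µM. GI50 in µM from at least two independent experiments, with SD.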

[3] = tested on: HBL-100; assay: Antiproliferative activity against human HBL100 cells assessed as growth inhibition measured after 48 hrs by sulforhodamine B assay; type: functional; settings: HBL-100, 48 h; in short: as §3
[4] = tested on: A549; assay: Antiproliferative activity against human A549 cells assessed as growth inhibition measured after 48 hrs by sulforhodamine B assay; type: functional; settings: A549, 48 h; in short: as §3
[5] = tested on: T47D; assay: Antiproliferative activity against human T47D cells assessed as growth inhibition measured after 48 hrs by sulforhodamine B assay; type: functional; in short: as §3
[6] = tested on: WiDr; assay: Antiproliferative activity against human WiDr cells assessed as growth inhibition measured after 48 hrs by sulforhodamine B assay; type: functional; in short: as §3
[7] = Selectivity index, ratio of GI50 for Cytotoxicity against human hTERT-BJ cells to ratio of GI50 for antiproliferative activity against human T47D cells; type: toxicity, cell-based; settings: hTERT-BJ cells versus T47D cells, read-out: RatioGI50
[8] = tested on: HeLa; assay: Anticancer activity against human HeLa cells assessed as increase in ROS production at 10 uM measured after 48 hrs by ROS-GloTM H2O2 assay; type: functional, cell-based
In short: (§4)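 HeLa cells in RPMI 1640 with 1 mM glutamine, 5% FBS and antibiotics, 37 °C, 5% CO2. Exposed to compound at 1 or 10 µM for 48 h. ROS (H2O2) read with a non-lytic, HRP-free luminescent kit per the manufacturer.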

[9] = tested on: SW1573; assay: (§5) Resistance factor, ratio of GI50 for antiproliferative activity against human SW1573 cells over-expressing P-gp incubated for 48 hrs in absence of P-gp and CYP3A4/5 inhibitor verapamil by sulforhodamine B assay to GI50 for antiproliferative activity against human SW1573 cells incubated for 48 hrs in absence of P-gp and CYP3A4/5 inhibitor verapamil by sulforhodamine B assay; type: functional
In short: (§6)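 Resistance factor: GI50 in SW1573/PGP divided by GI50 in wild-type SW1573. Both came from 48 h exposure, with or without 10 µM verapamil. GI50 values are from at least two independent experiments.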

[10] = tested on: SW1573; assay: Antiproliferative activity against human SW1573 cells over-expressing P-gp incubated for 48 hrs in absence of P-gp and CYP3A4/5 inhibitor verapamil by sulforhodamine B assay; type: functional; settings: SW1573, 48 h
In short: (§7)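 Wild-type and P-gp-overexpressing SW1573 cells were grown in RPMI 1640 with 1 mM glutamine, 5% FBS and antibiotics at 37 °C. Cells were exposed for 48 h to serial decimal dilutions, 0.001–100 µM, with or without 10 µM verapamil. GI50 values come from at least two independent experiments, with SD.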

[11] = Selectivity index, ratio of GI50 for Cytotoxicity against human hTERT-BJ cells to ratio of GI50 for antiproliferative activity against human HeLa cells; type: toxicity, cell-based; settings: hTERT-BJ cells versus HeLa cells, read-out: RatioGI50
[12] = tested on: SW1573; assay: Antiproliferative activity against human SW1573 cells over-expressing P-gp incubated for 48 hrs in presence of P-gp and CYP3A4/5 inhibitor verapamil by sulforhodamine B assay; type: functional; settings: SW1573, 48 h; in short: as §7
[13] = tested on: SW1573; assay: as §5, with “hrs in presence of P-gp” for “hrs in absence of P-gp”, “by sulforhodamine assay to” for “by sulforhodamine B assay to”; type: functional; in short: as §6
[14] = tested on: SW1573; assay: Antiproliferative activity against human SW1573 cells incubated for 48 hrs in absence of P-gp and CYP3A4/5 inhibitor verapamil by sulforhodamine B assay; type: functional; settings: SW1573, 48 h; in short: as §7
[15] = Selectivity index, ratio of GI50 for Cytotoxicity against human hTERT-BJ cells to ratio of GI50 for antiproliferative activity against human WiDr cells; type: toxicity, cell-based; settings: hTERT-BJ cells versus WiDr cells, read-out: RatioGI50
[16] = Selectivity index, ratio of GI50 for Cytotoxicity against human hTERT-BJ cells to ratio of GI50 for antiproliferative activity against human HBL100 cells
[17] = Selectivity index, ratio of GI50 for Cytotoxicity against human hTERT-BJ cells to ratio of GI50 for antiproliferative activity against human A549 cells; type: toxicity, cell-based; settings: hTERT-BJ cells versus A549 cells, read-out: RatioGI50
[18] = as §1; type: cell-based; settings: hTERT-BJ cells; in short: as §2
[19] = tested on: SW1573; assay: Antiproliferative activity against human SW1573 cells incubated for 48 hrs in presence of P-gp and CYP3A4/5 inhibitor verapamil by sulforhodamine B assay; type: functional; settings: SW1573, 48 h; in short: as §7
[20] = target: T1, Histone deacetylase 8 (Homo sapiens) (UniProt Q9BY41); assay: Potency index, ratio of inhibition activity of trichostatin to inhibition activity of compound HDAC8 (unknown origin)
T1 sequence (whole entry): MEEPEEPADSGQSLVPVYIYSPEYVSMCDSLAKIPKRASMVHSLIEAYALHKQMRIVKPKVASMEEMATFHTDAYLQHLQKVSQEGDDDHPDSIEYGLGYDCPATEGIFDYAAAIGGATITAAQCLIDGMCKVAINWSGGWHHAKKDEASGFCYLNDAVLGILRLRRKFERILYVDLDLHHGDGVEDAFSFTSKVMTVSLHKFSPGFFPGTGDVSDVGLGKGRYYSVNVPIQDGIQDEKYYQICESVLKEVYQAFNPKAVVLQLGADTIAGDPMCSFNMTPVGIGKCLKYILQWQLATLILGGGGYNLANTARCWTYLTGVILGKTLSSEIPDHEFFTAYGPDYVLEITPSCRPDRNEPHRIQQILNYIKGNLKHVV

[21] = tested on: HeLa; assay: Anticancer activity against human HeLa cells assessed as increase in ROS production at 1 uM measured after 48 hrs by ROS-GloTM H2O2 assay; type: functional, cell-based; in short: as §4
[22] = tested on: WiDr; assay: Potency index, ratio of GI50 for CDDP to test compound GI50 for antiproliferative activity against human WiDr cells; type: functional
[23] = tested on: T47D; assay: Potency index, ratio of GI50 for CDDP to test compound GI50 for antiproliferative activity against human T47D cells; type: functional

Row | SMILES | GI50 [2] [µM] | GI50 [3] [µM] | GI50 [4] [µM] | GI50 [5] [µM] | GI50 [6] [µM] | Activity [8] | RatioGI50 [9] | GI50 [10] [µM] | GI50 [12] [µM] | RatioGI50 [13] | GI50 [14] [µM] | GI50 at 48 h [18] [µM] | GI50 [19] [µM] | other results
1 | CCCCOC(=[Se])Nc1ccc2c(C)cc(=O)oc2c1 | – | – | – | – | – | – | – | – | – | – | – | – | – | GI50 [1]: Nd(Insoluble)
2 | COC(=[Se])Nc1ccc2c(C)cc(=O)oc2c1 | 78 | > 100 | > 100 | > 100 | > 100 | – | – | – | – | – | – | – | – | –
3 | Cc1cc(=O)oc2cc(N=C=[Se])ccc12 | 12 | 5 | 3.6 | 3.6 | 4.8 | Active | 1.1 | 29 | 24 | 0.9 | 27 | 50 | 29 | selectivity ratio [7]: ≤ 14; selectivity ratio [11]: ≤ 14; selectivity ratio [15]: ≤ 14; RatioGI50 [16]: <=14; selectivity ratio [17]: ≤ 14
4 | Cc1cc(=O)oc2cc(NC(=[Se])Nc3ccc(C(F)(F)F)cc3)ccc12 | 21 | 13 | 8.6 | 8.7 | 6 | Active | 1.2 | 24 | 22 | 0.9 | 20 | 32 | 26 | –
5 | COc1ccc(NC(=[Se])Nc2ccc3c(C)cc(=O)oc3c2)cc1 | 35 | 38 | 28 | 33 | 23 | Active | 1.7 | 24 | 25 | 2.5 | 14 | > 100 | 10 | –
6 | Cc1cc(=O)oc2cc(NC(=[Se])Nc3ccc4c(C)cc(=O)oc4c3)ccc12 | 2.9 | 3.5 | 3.2 | 3.6 | 4.5 | – | 12 | 55 | 21 | 2.3 | 4.5 | 4.9 | 9 | Ratio [20]: 1.65; Activity [21]: Active; RatioGI50 [22]: <=6; RatioGI50 [23]: <=6
7 | CC(=O)O[C@H]1C(=O)[C@@]2(C)[C@H]([C@H](OC(=O)c3ccccc3)[C@]3(O)C[C@H](OC(=O)[C@H](O)[C@@H](NC(=O)c4ccccc4)c4ccccc4)C(C)=C1C3(C)C)[C@]1(OC(C)=O)CO[C@@H]1C[C@@H]2O [PACLITAXEL] | – | – | – | – | – | – | – | 0.196 | 0.0042 | 3 | 0.0015 | – | 0.0016 | –
8 | CCOC(=[Se])Nc1ccc2c(C)cc(=O)oc2c1 | > 100 | > 100 | > 100 | > 100 | > 100 | – | – | – | – | – | – | – | – | –
9 | Cc1cc(=O)oc2cc(NC(=[Se])Nc3ccc(Br)cc3)ccc12 | 2.2 | 2.2 | 2.7 | 2.8 | 3.5 | – | 0.9 | 9.6 | 16 | 1 | 11 | 4.4 | 16 | Activity [21]: Active; RatioGI50 [22]: <=6; RatioGI50 [23]: <=6
10 | CCCOC(=[Se])Nc1ccc2c(C)cc(=O)oc2c1 | 23 | 34 | 37 | 41 | 42 | Active | 2 | 32 | 35 | 3 | 16 | 33 | 12 | –
11 | Cc1cc(=O)oc2cc(NC(=[Se])Nc3ccccc3)ccc12 | 24 | 28 | 28 | 24 | 34 | Active | 0.9 | 21 | 21 | 0.8 | 23 | > 100 | 25 | –
12 | CC[C@]1(O)C[C@@H]2CN(CCc3c([nH]c4ccccc34)[C@@](C(=O)OC)(c3cc4c(cc3OC)N(C)[C@H]3[C@@](O)(C(=O)OC)[C@H](OC(C)=O)[C@]5(CC)C=CCN6CC[C@]43[C@@H]65)C2)C1 [VINBLASTINE] | – | – | – | – | – | – | – | 2.05 | 0.001 | 1 | 0.0009 | – | 0.0008 | –
13 | CCCCNC(=[Se])Nc1ccc2c(C)cc(=O)oc2c1 | 5.2 | 2.3 | 3 | 2.9 | 3.8 | – | 0.8 | 2.3 | 2 | 0.7 | 3 | 3.1 | 2.7 | Activity [21]: Active; RatioGI50 [22]: <=6; RatioGI50 [23]: <=6
